In article PMC5409837 (Science translational medicine, 2017):
Where two headings read alike, the source gives them in different places.

How the values were obtained:
hiPSC-CMs [1] = details: for LD50: hiPSC-CMs, 72 hour TKI treatment, PrestoBlue cell viability assay
hiPSC-CMs [2] = experiment: Patch clamp electrophysiology; type: cell-based, human; details: two hour treatment; for action potential duration: clinically-relevant concentrations
[3] = tested on: INSR and IGF1R phosphorylation; experiment: Human Phospho-RTK Array in hiPSC-CMs: INSR and IGF1R; type: cell-based; details: for INSR and IGF1R phosphorylation: 0-1 μM, 72 hours
hiPSC-CMs [4] = experiment: High-throughput hiPSC-CM contractility assessment; type: cell-based, human; details: for alterations in beating rate relative to LD50: commercially-available healthy control hiPSC-CMs, 72 hour treatment
[5] = tested on: VEGFR2 and PDGFRα phosphorylation; details: hiPSC-CMs
hiPSCs = type: cell-based, human
hiPSC-CMs [6] = experiment: Calcium imaging of hiPSC-CMs; type: cell-based, human; details: 2 hour treatment; for beat rate (calcium imaging) / calcium transient duration: clinically-relevant concentrations
Method in brief: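 hiPSC-CMs (day 30–40 post-differentiation) reseeded on Matrigel-coated chamber slides and exposed to test compound for 2 hours; compound stocks in DMSO at 10 mM. Cells loaded with 5 μM Fluo-4 AM plus 0.02% Pluronic F-127 in Tyrode's solution for 15 min at 37°C, then washed. Spontaneous Ca2+ transients recorded at 37°C by confocal single-cell line scan.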

[7] = Clinical cardiotoxicity in patients; type: in vivo, human; details: sunitinib first-line, axitinib second-line treatment
Axl phosphorylation = experiment: Human Phospho-RTK Array in hiPSC-CMs: Axl; type: cell-based; details: 0-1 μM, 72 hours
hiPSC-CMs [8] = tested on: hiPSC-CMs
[9] = patients, cited from earlier work
neuropilin 2 (NRP2) = experiment: Microarray gene expression in hiPSC-CMs after TKI treatment; type: cell-based, human; details: 1 μM TKI, 72 hour
hiPSC-ECs = experiment: TKI cytotoxicity in hiPSC-derived endothelial cells; type: cell-based
hiPSC-CFs = experiment: TKI cytotoxicity in hiPSC-derived cardiac fibroblasts; type: cell-based
hiPSC-CMs [10] = details: cited from earlier work
VEGFC = experiment: RNA-sequencing of hiPSC-CMs treated with sorafenib: VEGFC; type: cell-based, human; details: 5 healthy control hiPSC-CM lines, 1 μM, 72 hours
zebrafish heart = details: cited from earlier work
hiPSC-CMs [11] = type: cell-based; details: for rescue of ponatinib toxicity (hiPSC-CM viability): co-treatment with ponatinib, 72 hours, CellTiter-Glo
Akt protein network = experiment: Human Phospho-Kinase Antibody Array in hiPSC-CMs after IGF1 or insulin; type: cell-based; details: 12 hour IGF1 or insulin treatment
[12] = quantitative and qualitative viability assays

CNC(=O)c1ccccc1Sc1ccc2c(/C=C/c3ccccn3)n[nH]c2c1 [axitinib]
difference in cytotoxicity between TKI-receiving patient hiPSC-CMs and healthy control hiPSC-CM lines (hiPSC-CMs [1]): did not observe a significant difference in cytotoxicity
relative cytotoxicity among TKIs in hiPSC-CMs (hiPSC-CMs [1]): the least cytotoxic TKI in hiPSC-CMs
action potential duration (hiPSC-CMs [2]): did not alter action potential duration
fold enhancement of INSR/IGF1R phosphorylation [3]: two-fold
INSR and IGF1R phosphorylation [3]: increased INSR and IGF1R phosphorylation
contraction irregularities (hiPSC-CMs [4]; clinically-relevant concentrations): Neither DMSO nor axitinib elicited contraction irregularities
VEGFR2 and PDGFRα phosphorylation ([5]; 0-1 μM, 72 hours, sub-cytotoxic concentrations): the strongest dual-inhibition
toxicity in undifferentiated hiPSCs (hiPSCs): extremely toxic to hiPSCs
calcium imaging parameters (transient amplitude, transient duration, beating rate) (hiPSC-CMs [6]): did not significantly alter parameters such as calcium transient amplitude, transient duration, or beating rate
clinical cardiotoxicity in the two kidney cancer patients [7]: no significant clinical cardiotoxicity

COc1cc2nccc(Oc3ccc(NC(=O)C4(C(=O)Nc5ccc(F)cc5)CC4)cc3)c2cc1OC [cabozantinib]
Axl phosphorylation (Axl phosphorylation): decreased Axl phosphorylation

COc1cccc2c1C(=O)c1c(O)c3c(c(O)c1C2=O)C[C@@](O)(C(=O)CO)C[C@@H]3O[C@H]1C[C@H](N)[C@H](O)[C@H](C)O1 [doxorubicin]
LD50 (hiPSC-CMs [1]): 0.78 µM
toxicity in hiPSCs at 0.1 μM (hiPSCs): lethal
toxicity in undifferentiated hiPSCs (hiPSCs): substantially enhanced in hiPSCs
cardiac safety index (hiPSC-CMs [8]; human, 72 h): ≤ 0.10

C#Cc1cccc(Nc2ncnc3cc(OCCOC)c(OCCOC)cc23)c1 [erlotinib]
LD50 (hiPSC-CMs [1]): 87.60 µM

Cc1ccc(NC(=O)c2ccc(CN3CCN(C)CC3)cc2)cc1Nc1nccc(-c2cccnc2)n1 [imatinib]
calcium imaging parameters (transient amplitude, transient duration, beating rate) (hiPSC-CMs [6]): did not significantly alter parameters such as calcium transient amplitude, transient duration, or beating rate

Cc1cn(-c2cc(NC(=O)c3ccc(C)c(Nc4nccc(-c5cccnc5)n4)c3)cc(C(F)(F)F)c2)cn1 [nilotinib]
clinical QT interval prolongation and arrhythmias [9]: cause dangerous QT interval prolongation and arrhythmias clinically
cellular beating rate (patch clamp) (hiPSC-CMs [2]): decreased cellular beating rate
action potential duration (hiPSC-CMs [2]): significantly prolonged action potential duration
alterations in beating rate relative to LD50 (hiPSC-CMs [4]): alterations in hiPSC-CM beating rate and other parameters at doses lower than LD50 cytotoxicity values
cardiac safety index (hiPSC-CMs [8]; human, 72 h): ≤ 0.10
beat rate (calcium imaging) (hiPSC-CMs [6]): decreased beat rate
calcium transient duration (hiPSC-CMs [6]): prolonged calcium transient duration

Cc1ccc(C(=O)Nc2ccc(CN3CCN(C)CC3)c(C(F)(F)F)c2)cc1C#Cc1cnc2cccnn12 [ponatinib]
LD50 (hiPSC-CMs [1]): 4.3 µM
cytotoxicity in all eleven healthy control hiPSC-CM lines (hiPSC-CMs [1]; [12]): highly cytotoxic
increase in expression of neuropilin 2 (neuropilin 2 (NRP2)): two-fold
fold enhancement of INSR/IGF1R phosphorylation [3]: two-fold
INSR and IGF1R phosphorylation [3]: increased INSR and IGF1R phosphorylation
relative cytotoxicity in hiPSC-ECs (hiPSC-ECs): the most cytotoxic TKIs in hiPSC-ECs
relative cytotoxicity in hiPSC-CFs (hiPSC-CFs): the highest cytotoxicities
mitochondrial stress and contraction abnormalities in hiPSC-CMs (hiPSC-CMs [10]): induce mitochondrial stress and elicit contraction abnormalities in hiPSC-CMs
VEGFR2/PDGFR inhibition at nanomolar concentrations [5]: complete VEGFR2/PDGFR inhibition

CNC(=O)c1cc(Oc2ccc(NC(=O)Nc3ccc(Cl)c(C(F)(F)F)c3)c(F)c2)ccn1 [regorafenib]
LD50 (hiPSC-CMs [1]): 7.1 µM
cytotoxicity in all eleven healthy control hiPSC-CM lines (hiPSC-CMs [1]; [12]): highly cytotoxic
increase in expression of neuropilin 2 (neuropilin 2 (NRP2)): two-fold
relative cytotoxicity in hiPSC-ECs (hiPSC-ECs): the most cytotoxic TKIs in hiPSC-ECs
relative cytotoxicity in hiPSC-CFs (hiPSC-CFs): the highest cytotoxicities
VEGFR2/PDGFR inhibition at nanomolar concentrations [5]: complete VEGFR2/PDGFR inhibition
cardiac safety index (hiPSC-CMs [8]; value from 0-1, 0.10 = threshold for highly cardiotoxic compounds): below 0.10

CNC(=O)c1cc(Oc2ccc(NC(=O)Nc3ccc(Cl)c(C(F)(F)F)c3)cc2)ccn1 [sorafenib]
cytotoxicity in all eleven healthy control hiPSC-CM lines (hiPSC-CMs [1]): highly cytotoxic
LD50 (hiPSC-CMs [1]): 3.4 µM
VEGFC expression (VEGFC): increased expression
increase in expression of neuropilin 2 (neuropilin 2 (NRP2)): two-fold
clinical cardiotoxicity ([9]; ref Table S2, 20): causes ventricular dysfunction and heart failure clinically
cardiotoxicity in zebrafish heart (zebrafish heart): induces cardiomyocyte death and contractility defects in the zebrafish heart

CCN(CC)CCNC(=O)c1c(C)[nH]c(/C=C2\C(=O)Nc3ccc(F)cc32)c1C [sunitinib]
difference in cytotoxicity between TKI-receiving patient hiPSC-CMs and healthy control hiPSC-CM lines (hiPSC-CMs [1]): did not observe a significant difference in cytotoxicity
clinical cardiotoxicity in the two kidney cancer patients [7]: no significant clinical cardiotoxicity

COc1cc2c(Nc3ccc(Br)cc3F)ncnc2cc1OCC1CCN(C)CC1 [vandetanib]
clinical QT interval prolongation and arrhythmias [9]: cause dangerous QT interval prolongation and arrhythmias clinically
cellular beating rate (patch clamp) (hiPSC-CMs [2]): decreased cellular beating rate
action potential duration (hiPSC-CMs [2]): significantly prolonged action potential duration
alterations in beating rate relative to LD50 (hiPSC-CMs [4]): alterations in hiPSC-CM beating rate and other parameters at doses lower than LD50 cytotoxicity values
beat rate (calcium imaging) (hiPSC-CMs [6]): decreased beat rate
calcium transient duration (hiPSC-CMs [6]): prolonged calcium transient duration

IGF1
rescue of ponatinib toxicity (hiPSC-CM viability) (hiPSC-CMs [11]): cardioprotective effect
rescue of ponatinib toxicity (hiPSC-CM viability) (hiPSC-CMs [11]; listed as IGF): significantly rescued ponatinib toxicity
phosphorylation of Akt protein network (Akt protein network): enhanced phosphorylation of the anti-apoptotic Akt protein network

insulin
rescue of doxorubicin cytotoxicity in hiPSC-CMs (hiPSC-CMs [11]; co-treatment with doxorubicin): rescued hiPSC-CMs from doxorubicin cytotoxicity
phosphorylation of Akt protein network (Akt protein network): enhanced phosphorylation of the anti-apoptotic Akt protein network
